For one series, the target named is P-gp (Homo sapiens, UniProt P08183). Put plainly: P-gp bidirectional transport assay in human Caco-2 cell monolayers. It is filed as in vitro ADME. Particulars: Caco-2, pH 7.4. (In general: Caco-2 cells form a polarised layer with tight junctions and transporters.)
A further series in a line: Clinical DDI study U107. It counts as in vivo, human.
Another series can be described thus: Milademetan PBPK model. Also noted: species or system human. In outline: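 Minimal PBPK model with one adjusting compartment and ADAM absorption that includes intestinal P-gp; renal and biliary clearance set to zero. Vss, kin, kout, Vsac and oral clearance fitted to healthy-subject plasma data after a single fasted 100 mg oral dose.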
The target of series [1] is T1, CYP3A4 (Homo sapiens, UniProt P08684). The series can be described thus: Incubation of [14C]milademetan with recombinant human CYP3A4. Particulars: [14C]milademetan 1 µM, 60 min, unpublished in-house data. It is filed as in vitro ADME.
Target sequence in this assay (P08684 whole entry): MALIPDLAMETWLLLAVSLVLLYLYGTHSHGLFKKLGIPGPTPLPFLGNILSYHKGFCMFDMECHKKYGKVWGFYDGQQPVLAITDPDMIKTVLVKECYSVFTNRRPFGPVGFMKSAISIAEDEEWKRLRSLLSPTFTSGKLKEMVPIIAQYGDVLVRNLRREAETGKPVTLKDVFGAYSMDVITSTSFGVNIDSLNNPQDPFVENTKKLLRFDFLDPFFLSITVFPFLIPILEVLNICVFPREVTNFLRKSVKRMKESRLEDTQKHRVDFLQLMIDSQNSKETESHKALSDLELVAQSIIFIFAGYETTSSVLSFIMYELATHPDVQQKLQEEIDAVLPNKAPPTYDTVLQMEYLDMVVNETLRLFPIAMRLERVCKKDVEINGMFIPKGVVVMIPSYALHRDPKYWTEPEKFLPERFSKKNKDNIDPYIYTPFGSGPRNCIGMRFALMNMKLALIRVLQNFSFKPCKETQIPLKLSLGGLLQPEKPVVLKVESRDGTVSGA
In the next series the target is CYP3A5 (Homo sapiens, UniProt P20815). Put plainly: Incubation of [14C]milademetan with recombinant human CYP3A5. It counts as in vitro ADME. The settings on record: [14C]milademetan 1 µM, 60 min, unpublished in-house data.
Series [2] deals with T1, CYP3A4. The series can be described thus: CYP3A inhibition. It is filed as in vitro ADME. Particulars: pooled human hepatic microsomes, probe midazolam.
Target sequence in this assay (P08684 2-503): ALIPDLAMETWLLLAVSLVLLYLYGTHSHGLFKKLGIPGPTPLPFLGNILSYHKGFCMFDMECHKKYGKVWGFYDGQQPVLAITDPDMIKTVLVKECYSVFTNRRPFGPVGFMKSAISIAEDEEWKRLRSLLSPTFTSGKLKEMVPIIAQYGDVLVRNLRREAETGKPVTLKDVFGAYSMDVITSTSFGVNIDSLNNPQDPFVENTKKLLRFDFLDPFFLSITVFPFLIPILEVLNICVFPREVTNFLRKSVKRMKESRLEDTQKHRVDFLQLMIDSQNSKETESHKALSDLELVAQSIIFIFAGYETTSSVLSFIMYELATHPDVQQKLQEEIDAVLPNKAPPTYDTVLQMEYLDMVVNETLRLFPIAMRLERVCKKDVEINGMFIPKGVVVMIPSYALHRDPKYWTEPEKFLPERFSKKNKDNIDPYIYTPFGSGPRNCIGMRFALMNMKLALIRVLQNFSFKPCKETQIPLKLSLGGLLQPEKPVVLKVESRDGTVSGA
Series [3] can be described thus: Rat ADME study with [14C]milademetan. It counts as in vivo. The settings on record: single oral [14C]milademetan 30 mg/kg.
Series [4] is described as follows: Clinical food effect study. It is filed as in vivo, human. Particulars: high-calorie, high-fat meal vs fasted state; unpublished in-house data.
Series [5] in a line: Plasma protein unbound fraction measured in vitro. It is filed as in vitro ADME.
The conditions of series [6]: ref NCT01877382, cited from earlier work; for maximum tolerated dose: advanced solid tumors or lymphomas.
[7] abbreviates: Optimized by fitting clinical data (U107), milademetan alone, fasted.
[8] abbreviates: bile duct–cannulated rats, up to 48 h.

Several values for one entry are separate records, joined by “and”; a condition that tells them apart may be missing. Identical values can stand only once. Like-named read-outs stand apart in the source and are kept apart here.

Sequence of P-gp (P08183 whole entry): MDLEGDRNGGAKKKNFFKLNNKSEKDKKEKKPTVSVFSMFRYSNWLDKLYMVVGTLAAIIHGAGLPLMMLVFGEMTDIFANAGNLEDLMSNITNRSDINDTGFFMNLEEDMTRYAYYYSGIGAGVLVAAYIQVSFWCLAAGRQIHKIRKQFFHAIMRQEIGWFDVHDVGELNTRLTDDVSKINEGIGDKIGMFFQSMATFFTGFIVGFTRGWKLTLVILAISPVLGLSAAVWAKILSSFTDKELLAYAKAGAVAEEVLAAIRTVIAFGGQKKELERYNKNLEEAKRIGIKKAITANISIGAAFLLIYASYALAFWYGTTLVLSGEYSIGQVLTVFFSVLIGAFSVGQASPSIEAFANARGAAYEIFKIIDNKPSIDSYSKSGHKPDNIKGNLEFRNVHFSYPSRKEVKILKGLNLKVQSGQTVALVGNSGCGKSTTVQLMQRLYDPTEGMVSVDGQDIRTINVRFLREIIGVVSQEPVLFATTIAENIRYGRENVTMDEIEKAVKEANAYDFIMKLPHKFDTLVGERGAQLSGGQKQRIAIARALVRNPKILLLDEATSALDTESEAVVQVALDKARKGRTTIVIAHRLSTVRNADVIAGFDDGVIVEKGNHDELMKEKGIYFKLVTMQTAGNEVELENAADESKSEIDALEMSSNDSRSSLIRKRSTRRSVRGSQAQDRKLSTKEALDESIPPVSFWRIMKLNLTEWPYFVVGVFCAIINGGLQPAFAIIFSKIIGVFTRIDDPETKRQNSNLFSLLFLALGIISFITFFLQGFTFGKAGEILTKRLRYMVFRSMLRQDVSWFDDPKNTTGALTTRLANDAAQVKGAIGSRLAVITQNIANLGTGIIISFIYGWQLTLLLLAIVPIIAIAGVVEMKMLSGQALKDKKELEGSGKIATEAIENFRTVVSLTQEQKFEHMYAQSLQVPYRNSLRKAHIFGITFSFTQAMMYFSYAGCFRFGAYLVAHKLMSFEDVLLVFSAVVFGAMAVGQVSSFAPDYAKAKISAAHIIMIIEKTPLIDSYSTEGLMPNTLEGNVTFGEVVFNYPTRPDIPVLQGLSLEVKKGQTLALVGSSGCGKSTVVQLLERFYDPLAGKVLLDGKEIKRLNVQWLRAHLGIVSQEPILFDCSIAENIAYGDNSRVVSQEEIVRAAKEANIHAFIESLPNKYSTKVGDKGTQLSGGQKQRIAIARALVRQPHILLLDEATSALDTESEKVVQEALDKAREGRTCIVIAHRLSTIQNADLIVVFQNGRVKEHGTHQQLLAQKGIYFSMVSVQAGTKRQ
Sequence of CYP3A5 (P20815 whole entry): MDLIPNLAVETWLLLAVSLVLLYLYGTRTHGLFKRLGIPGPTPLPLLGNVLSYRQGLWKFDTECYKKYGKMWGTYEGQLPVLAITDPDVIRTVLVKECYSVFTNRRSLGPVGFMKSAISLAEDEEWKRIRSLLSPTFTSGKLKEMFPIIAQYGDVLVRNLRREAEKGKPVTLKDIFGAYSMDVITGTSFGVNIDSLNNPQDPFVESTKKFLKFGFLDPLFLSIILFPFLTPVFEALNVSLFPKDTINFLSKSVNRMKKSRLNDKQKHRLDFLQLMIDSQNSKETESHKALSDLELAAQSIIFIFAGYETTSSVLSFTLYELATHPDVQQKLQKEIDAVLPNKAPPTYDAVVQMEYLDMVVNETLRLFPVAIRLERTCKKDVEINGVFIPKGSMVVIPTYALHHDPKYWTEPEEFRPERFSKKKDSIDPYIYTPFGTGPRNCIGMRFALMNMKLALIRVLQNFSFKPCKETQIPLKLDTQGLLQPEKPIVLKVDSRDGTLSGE

The Papp is a coefficient for how fast a substance crosses the barrier. Lower therefore signals slow passage. The compound `CC(C)NCC(O)COc1cccc2ccccc12` (stereo not drawn) [Propranolol, reference compound] returned a Papp on P-gp of 43 ×10⁻⁶ cm/s.
What is called CL/F is the apparent clearance, not corrected for the fraction that reaches the circulation. The AUC(0-t) is exposure summed from dosing to a finite time, without extrapolation to infinity. High values mean more exposure, low ones less exposure. Usually Cmax stands for the maximum level reached in the sampled fluid or tissue. The Tmax is the time at which the peak concentration occurs. The term Vd/F denotes the volume of distribution divided by bioavailability. What is called half-life is how long it takes for the measured level to halve. Read a low half-life as rapid decline. For orientation: microsomal CLint means the rate of metabolic loss divided by the concentration. Read a high microsomal CLint as rapid turnover. As usually defined, the Ki is a measure of affinity in units of concentration, obtained from inhibition or displacement. Read a low Ki as higher affinity. Usually fraction unbound stands for free concentration divided by total concentration. Low readings indicate little free substance, high ones much free substance. Turning to `CC1(C)CCC2(CC1)N[C@@H](C(=O)N[C@@H]1CC[C@@H](C(N)=O)OC1)[C@H](c1ccnc(Cl)c1F)[C@]21C(=O)Nc2cc(Cl)ccc21` [milademetan], the CL/F in the series “Clinical DDI study U107” (100 mg alone, fasted (sequence AB, treatment A), geometric mean (CV%)) was 6.8 L/h and 6.80 L/h and 6.80 (33.5) L/h; in “Clinical DDI study U107” (100 mg with itraconazole (treatment B), geometric mean (CV%)), 3.13 L/h and 3.13 (35.4) L/h; in “Clinical DDI study U107” (100 mg with posaconazole (treatment C), geometric mean (CV%)), 2.91 L/h and 2.91 (25.5) L/h. The same compound came in with an AUC(0-t) in “Clinical DDI study U107” (human, plasma, oral, 100 mg, AUClast, 100 mg alone, 2 h following a full meal (sequence AC, treatment A), geometric mean (CV%)) of 13500 ng·h/mL. Also, the peak level in “Clinical DDI study U107” (human, plasma, oral, 100 mg, Cmax, 100 mg alone, 2 h following a full meal (sequence AC, treatment A), geometric mean (CV%)) (Cmax) was 675 ng/mL. The Tmax in the series “Clinical DDI study U107” (human, plasma, oral, 100 mg, Tmax, 100 mg alone, 2 h following a full meal (sequence AC, treatment A), median (minimum–maximum)) stood at 3.03 h. This compound also yielded a Vd/F in the series “Clinical DDI study U107” (human, plasma, oral, 100 mg, Vz/F, 100 mg alone, 2 h following a full meal (sequence AC, treatment A), geometric mean (CV%)) of 223 L. The compound further showed a half-life in “Clinical DDI study U107” (human, plasma, oral, 100 mg, t1/2, 100 mg alone, 2 h following a full meal (sequence AC, treatment A), arithmetic mean (SD)) of 21.3 h. Moreover, in the series “Milademetan PBPK model” (setting [7]), the “Vsac (volume of single adjusting compartment)” value was determined as 0.5 L/kg. The “kin (first-order rate constant to single adjusting compartment)” value in “Milademetan PBPK model” (setting [7]) turned out to be 0.07 h⁻¹. In addition, the “kout (first-order rate constant from single adjusting compartment)” value in the series “Milademetan PBPK model” (setting [7]) worked out at 0.07 h⁻¹. In the series “Milademetan PBPK model” (Optimized by fitting clinical data (U107), milademetan and itraconazole sequence), the “CLint,CYP3A4 (CYP3A4-specific intrinsic clearance)” value is on record as 0.459 µL/min/pmol of isoform. Moreover, in “Milademetan PBPK model” (fitted to period one of sequence AB (alone, fasted), U107), the “oral clearance (CLpo), optimized” value amounted to 8.5 L/h. The microsomal CLint in the series “Milademetan PBPK model” (human) stood at 40.2 µL/min/mg. Besides, the “fmCYP3A4 (fraction metabolized by CYP3A4)” value in “Milademetan PBPK model” (optimized to recover observed AUCR and CmaxR of sequence AB (itraconazole)) is reported as 0.58. Further, the remaining parent on CYP3A4 [1] is reported as 61 % of the total radioactivity; on CYP3A5, 84 % of the total radioactivity. The same compound came in with a Papp at 120 min on P-gp of 17 ×10⁻⁶ cm/s. Also, the KI (inactivation) at CYP3A4 [2] turned out to be 60.5 µM. On CYP3A4 [2], this compound yielded an inhibitory constant (Ki) of 4.2 µM. In addition, in series [3] (setting [8]), the “biliary excretion of radioactivity” value was 20.4 ± 1.8 % of the dose. The “radioactivity recovered in feces” value is recorded as 75.1 ± 3.3 % of the dose in series [3] (setting [8]) and 94.2 ± 0.7% in series [3] (noncannulated rats, after 168 hours). In addition, the “reduction of exposure (AUC) with food” value in series [4] came to 24%. Further, the fraction unbound in series [5] was 0.02. In addition, in series [6] (120 mg q.d. 21/28, after 18–21 days of continuous dosing), the accumulation at steady-state is reported as 1.8 fold. Further, the “dose proportionality of systemic exposure” value in [6] (dose range 15–340 mg) is reported as “dose‐proportional increase in systemic drug exposure”. Moreover, the figures for the maximum tolerated dose in series [6] (q.d. 3/14 × 2 schedule) and in [6] (q.d. 21/28 schedule) were 260 mg and 160 mg, respectively.

The values are drawn from article PMC8604211 (Clinical and Translational Science, 2021).
